Hits are enriched below; roughly 29% of the tested compounds scored in any of these assays.
tolC growth inh = blocks growth of E. coli BW25113 tolC mutant; OD615; growth inhibition, % at 10 µM (by protocol); 2.2% of 65,000 active; AID 573;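 active = growth inhibition at or above a cutoff equal to the mean over every tested compound plus 3 SD, cut at about 60% in these data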;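 also: growth measured after 20 h incubation at 37 °C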
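System: E. coli ΔtolC::kan strain BW25113; Buffer or medium: LB broth supplemented with 50 µg/mL kanamycin; Compound: 10 µM final, single dose; Incubation: bacterial growth with compound for 20 h at 37 °C; Signal: A615 absorbance measurement; Evaluation: growth inhibition in percent.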
CYP2C9 inhib = human CYP2C9 inhibition. P11712. CYP2C9 Supersomes, luciferin-H conversion, luminescence. inhibition, % at 5 µM. 20% of 96,000 active;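 active = blocking of liver enzyme CYP2C9 beyond about 50% at 5 µM, limit read from the data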
CYP2C19 inhib = human CYP2C19 inhibition; P33261; CYP2C19 Supersomes, luciferin-H EGE luminescence, 30 min; inhibition, % at 5 µM; 21% of 96,000 active;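 active = CYP2C19 inhibition above a set limit at 5 µM in the primary screen, cut at about 50% in these data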;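 also: plate controls were negative control wells for no effect and 2.5 mM tranylcypromine positive control for full effect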
Target sequence (P33261 whole entry, looked up): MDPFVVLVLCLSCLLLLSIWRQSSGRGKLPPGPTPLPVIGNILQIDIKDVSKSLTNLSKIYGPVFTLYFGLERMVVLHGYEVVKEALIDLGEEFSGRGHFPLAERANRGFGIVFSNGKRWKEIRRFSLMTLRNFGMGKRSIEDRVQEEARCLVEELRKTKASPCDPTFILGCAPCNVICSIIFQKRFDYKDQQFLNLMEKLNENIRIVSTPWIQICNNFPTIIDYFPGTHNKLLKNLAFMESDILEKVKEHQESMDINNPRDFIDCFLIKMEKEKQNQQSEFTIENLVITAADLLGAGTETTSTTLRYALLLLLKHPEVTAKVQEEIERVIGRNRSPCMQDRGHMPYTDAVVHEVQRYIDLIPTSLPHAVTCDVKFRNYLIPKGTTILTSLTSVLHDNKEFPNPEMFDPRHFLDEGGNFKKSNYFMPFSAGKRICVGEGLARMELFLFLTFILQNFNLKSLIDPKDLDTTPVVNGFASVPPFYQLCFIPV
CYP2C9 act = CYP2C9 (human) activation; P11712; recombinant CYP2C9, luciferin-H conversion, luminescence; active compounds read high; factor 1 = untreated enzyme, 0 = blocked; activation factor at 5 µM; 1.4% of 96,000 active;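 active = activation factor of 2 or more for CYP2C9 at a 5 µM dose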;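 also: 0 = sulfaphenazole-blocked wells and 1 = vehicle-only wells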
E coli WT exp = blocks growth of wild type E. coli BW25113 | OD600 absorbance | growth inhibition, % at 100 µM | 0.15% of 98,000 active | AID 710;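 active = growth inhibition above about 50% at one test dose, limit read from the data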;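 also: growth measured after 20 h incubation at 37 °C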
CYP2C19 act = activators of human cytochrome P450 2C19; P33261; recombinant CYP2C19, luciferin-H EGE luminescence; active compounds read high; 0 = fully inhibited enzyme, 1 = untreated enzyme; activation factor at 5 µM; 96,000 tested, under 10 active;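 active = activation factor of at least 2 at 5 µM in the primary screen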;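 also: 0 = wells with 2.5 mM tranylcypromine and 1 = vehicle-only wells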
* marks the source's active call; other numbers are inactive results; · = not tested or not shown.

SMILES	tolC growth inh	CYP2C9 inhib	CYP2C19 inhib	CYP2C9 act	E coli WT exp	CYP2C19 act
O=[N+]([O-])c1ccc(-n2nncc2-c2ccc(Cl)cc2)cc1	·	54*	90*	0.5	-1	0.1
COc1nccnc1NS(=O)(=O)c1ccc(NS(=O)(=O)c2ccc(NC(C)=O)cc2)cc1	·	1	-26	1	-2	1.3
CCOCCOC(=O)C1=C(C)Nc2ccc(C)cc2S1	-10	71*	91*	0.3	3	0.1
O=C(O)C1CC(=O)N(Cc2cccs2)C1 (stereo unspecified)	-1	-17	-23	1.2	3	1.2
CS(=O)(=O)N(CC(=O)Nc1ccc2c(c1)OCCO2)Cc1ccccc1	8	28	28	0.7	4	0.7
COc1ccccc1CNC(=O)c1c(N)n(CCCN2CCOCC2)c2nc3ccccc3nc12	·	34	32	0.7	9	0.7
CCCCc1ccc(NS(=O)(=O)N(C)C)cc1	16	94*	65*	0.1	7	0.4
O=C(CSc1nc2ccccc2[nH]1)Nc1cc(C(F)(F)F)ccc1N1CCOCC1	100*	99*	99*	0	-7	0
c1csc(Cn2nnnc2CN2CCN(c3nc4ccccc4s3)CC2)c1	49	12	0	0.9	-5	1
CCN(CC)CCN(C(=O)Cn1nnc(-c2ccc(OC)c(OC)c2)n1)C(C(=O)NC1CCCC1)c1ccc(F)cc1 (stereo unspecified)	·	3	25	1	-12	0.8
Cc1cc(C)n(C(=O)c2ccc(NC(=O)C3CC3)cc2)n1	-6	-122	2	2.2*	-1	1
Cc1cc(NC(=O)CSc2nc3ccccc3[nH]2)no1	17	-3	18	1	18	0.8
CCOc1cc(S(=O)(=O)NCCc2cccc(C)c2)c(OCC)cc1-n1cnnn1	40	80*	36	0.2	-9	0.6
O=c1cc(NCc2ccco2)c2ccccc2o1	-2	11	45	0.9	16	0.6
COc1ccc(Br)cc1CNC(=O)CCc1nc(-c2ccc(C)cc2)no1	-8	10	5	0.9	-8	0.9
CS(=O)(=O)c1ccc(Sc2nc3ccccc3[nH]2)c([N+](=O)[O-])c1	·	79*	91*	0.2	7	0.1
CN1CCN(C(=O)c2ccc(-n3cccc3)cc2)CC1	·	42	0	0.6	-1	1
O=C(N/N=C1\CCCc2ccccc21)c1ccc([N+](=O)[O-])cc1Cl	·	-30	11	1.3	1	0.9
CN(C(=O)OCc1ccccc1)C(CC(N)=O)C(=O)O (stereo unspecified)	-11	0	-4	1	-5	1
CCOC(=O)c1cc2c(C)n(-c3ccc(OCC)cc3)c(C)c2ccc1=O	·	20	64*	0.8	8	0.4
CCC(CC)C(=O)Nc1cccc(C(=O)NCCc2ccc(S(N)(=O)=O)cc2)c1	·	90*	78*	0.1	8	0.2
CCOC(=O)C1=C(C)NC(=O)NC1c1c(C)nn(-c2ccccc2)c1Cl (stereo unspecified)	3	46	30	0.5	0	0.7
O=C(O)CC1NC(=O)N(c2ccc(Cl)cc2)C1=O (stereo unspecified)	-7	-22	-10	1.2	3	1.1
COc1ccc(NC2=NCC(=O)N2c2ccccc2)c(OC)c1	-5	52*	64*	0.5	0	0.4
COc1ccc(C(=O)NCC(C)CN(C)C)cc1 (stereo unspecified)	-16	-23	-17	1.2	5	1.2
SMILES	tolC growth inh	CYP2C9 inhib	CYP2C19 inhib	CYP2C9 act	E coli WT exp	CYP2C19 act
O=C(c1ccccc1F)N(Cc1ccccc1)C1CCS(=O)(=O)C1 (stereo unspecified)	7	8	32	0.9	3	0.7
CCOc1cc(S(=O)(=O)NCCN2CCOCC2)c(C)cc1C	4	-106	75*	2.1*	8	0.2
CCOc1cc(CNC(=O)CN2C(=O)c3ccccc3S2(=O)=O)ccc1OC	-24	19	6	0.8	2	0.9
CC12CCC(C(=O)N3CCc4ccccc43)(CC1=O)C2(C)C (stereo unspecified)	3	58*	44	0.4	-1	0.6
CC(C)(CNC(=O)c1cccs1)CNC(=O)c1cccs1	0	86*	58*	0.1	-2	0.4
COC(=O)c1ccc(CSc2nnc(CNC(=O)c3cccs3)o2)o1	-23	29	38	0.7	-1	0.6

Source: PubChem BioAssay
